Measurements gathered from unrelated publications.
Cell line: HCT-116
Read-out: cell growth or viability

SMILES | assay | conditions | IC50
COc1c(C)cnc(COc2ccc(NC(=O)Nc3ccc(Cl)c(C(F)(F)F)c3)cc2)c1C | MTT | 72 h | 8.17 µM
CC1=C(O)C(=O)C=C2C1=CC=C1[C@@]2(C)CC[C@@]2(C)[C@@H]3C[C@](C)(C(=O)OCCCCCCCCO)CC[C@]3(C)CC[C@]12C | MTT | 48 h | 0.58 µM
COc1cc(-c2nc(C(=O)Nc3nnc(-c4cc5ccccc5n4C)s3)cc3c2[nH]c2ccccc23)cc(OC)c1OC | MTT | 72 h | 6.11 µM
CC(C)C[C@H](NC(=O)[C@H](Cc1ccccc1)NC(=O)c1cnccn1)B(O)O | ATP luminescence |  | 0.0097 µM
COc1ccnc(COc2ccc(NC(=O)Nc3cccc(C(F)(F)F)c3)cc2)c1OC | MTT | 72 h | 22.9 µM
CC(=O)SCc1cc(=O)oc2cc(O)ccc12 | MTT | 36 h | > 20 µM
COCCCOc1ccnc(COc2ccc(NC(=O)Nc3cccc(C(F)(F)F)c3)cc2)c1C | MTT | 72 h | 8.81 µM
O=c1cc(CCl)c2ccc(O)cc2o1 | MTT | 36 h | 8.47 µM
COc1cccc2c1C(=O)c1c(O)c3c(c(O)c1C2=O)C[C@@](O)(C(=O)CO)C[C@@H]3O[C@H]1C[C@H](N)[C@H](O)[C@H](C)O1 |  | 48 h | 1.02 µM
CNC(=O)c1cc(Oc2ccc(NC(=O)Nc3ccc(Cl)c(C(F)(F)F)c3)cc2)ccn1 | MTT | 72 h | 2.25 µM
CSc1nc(/N=C/c2cccc(O)c2)n(-c2ccc(C(=O)O)cc2)n1 | MTT |  | 70.1 µM
COc1ccc2oc(=O)cc(CCl)c2c1 | MTT | 36 h | > 20 µM
Clc1ccc(C[n+]2cn(CCc3ccccc3)c3ccccc32)cc1 | MTT | 72 h | 18.4 µM
COc1cc([C@@H]2c3cc4c(cc3[C@@H](O[C@@H]3O[C@@H]5CO[C@@H](C)O[C@H]5[C@H](O)[C@H]3O)[C@H]3COC(=O)[C@H]23)OCO4)cc(OC)c1O | MTS | 24 h | 29.6 µM
CC(=O)Oc1ccc2ccc(=O)oc2c1CBr | MTT | 36 h | > 20 µM
COc1cccc2c1C(=O)c1c(O)c3c(c(O)c1C2=O)C[C@@](O)(C(=O)CO)C[C@@H]3O[C@H]1C[C@H](N)[C@H](O)[C@H](C)O1 | SRB |  | 0.11 µM
COc1c(C)cnc(COc2ccc(NC(=O)Nc3ccc(Cl)cc3)cc2)c1C | MTT | 72 h | 19.3 µM
O=C(NC(=S)NCCCNC(=S)NC(=O)c1ccc2ccccc2c1)c1ccc2ccccc2c1 |  | 48 h | 1.23 µM
COCCCOc1ccnc(COc2ccc(NC(=O)Nc3ccc(F)cc3)cc2)c1C | MTT | 72 h | 6.44 µM
Cc1cc(C)n(-c2nc(Nc3ccc(Br)cc3)nc(N3CCOCC3)n2)n1 | MTT | 72 h | 0.5 µM
O=c1[nH]cc(F)c(=O)[nH]1 | WST-1 | 48 h | 9.5 µM
CC[C@H](C)C(=O)O[C@H]1C[C@H](O)C=C2C=C[C@H](C)[C@H](CC[C@@H](O)C[C@@H](O)CC(=O)O)[C@H]21 | SRB | 72 h | 1.57 µg/mL
Nc1nc(Oc2ccccc2)nn1-c1ccc(C(=O)O)cc1 | MTT |  | 61.2 µM
O=C(NC(=S)NCCNC(=S)NC(=O)c1ccc2ccccc2c1)c1ccc2ccccc2c1 |  | 48 h | 1.31 µM

SMILES | assay | conditions | IC50
CSc1nc(/N=C/c2cc(C)ccc2O)n(-c2ccc(C(=O)O)cc2)n1 | MTT |  | 43.9 µM
COc1cc(CNC(=O)CCCC/C=C/C(C)C)ccc1OCc1cn(-c2ccc(C(F)(F)F)cc2)nn1 | SRB |  | 8.9 µM
CC(=O)O[C@H]1C(=O)[C@@]2(C)[C@H]([C@H](OC(=O)c3ccccc3)[C@]3(O)C[C@H](OC(=O)[C@H](O)[C@@H](NC(=O)c4ccccc4)c4ccccc4)C(C)=C1C3(C)C)[C@]1(OC(C)=O)CO[C@@H]1C[C@@H]2O | fluorescence | 72 h | 0.0019 µM
O=C1Nc2c(C(F)(F)F)cccc2[C@@]1(c1ccc(O)cc1)c1ccc(OC(F)(F)F)cc1 | resazurin | 7 days | 0.093 µM
O=c1cc(CCl)c2cc(O)ccc2o1 | MTT | 36 h | > 20 µM
CSc1nc(N)n(-c2ccc(C(=O)O)cc2)n1 | MTT |  | 61 µM
O=c1c(O)c(-c2ccc(O)cc2)oc2cc(O)cc(O)c12 | WST-1 | 48 h | 44.7 µM
CC1=C(O)C(=O)C=C2C1=CC=C1[C@@]2(C)CC[C@@]2(C)[C@@H]3C[C@](C)(C(=O)OCCCOc4ccccc4)CC[C@]3(C)CC[C@]12C | MTT | 48 h | 1.34 µM
COc1ccc(O)c(/C=N/c2nc(SC)nn2-c2ccc(C(=O)O)cc2)c1 | MTT |  | 55.3 µM
COc1ccnc(COc2ccc(NC(=O)Nc3ccc(F)cc3)cc2)c1OC | MTT | 72 h | 22.3 µM
NC(=O)NOCCCCCCCCCCCCCCCCCCCC[P+](c1ccccc1)(c1ccccc1)c1ccccc1 | imaging |  | 0.23 µM
COc1ccc(O)c(/C=N/c2nc(Oc3ccccc3)nn2-c2ccc(C(=O)O)cc2)c1 | MTT |  | 58.5 µM
CC(=O)OCCOC(=O)[C@]1(C)CC[C@]2(C)CC[C@]3(C)C4=CC=C5C(=CC(=O)C(O)=C5C)[C@]4(C)CC[C@@]3(C)[C@@H]2C1 | MTT | 48 h | 0.47 µM
CCn1c(-c2nnc(NC(=O)c3cc4c([nH]c5ccccc54)c(-c4ccc(OC)cc4)n3)s2)cc2ccccc21 | MTT | 72 h | 19.9 µM
COCCCOC(=O)[C@]1(C)CC[C@]2(C)CC[C@]3(C)C4=CC=C5C(=CC(=O)C(O)=C5C)[C@]4(C)CC[C@@]3(C)[C@@H]2C1 | MTT | 48 h | 0.49 µM
Cc1c(OCC(F)(F)F)ccnc1COc1ccc(NC(=O)Nc2ccc(Cl)c(C(F)(F)F)c2)cc1 | MTT | 72 h | 5.6 µM
Cc1c(NC(=O)c2ccc(C(C)(C)C)cc2)cccc1-c1cn(C)c(=O)c(Nc2ccc(C(=O)N3CCOCC3)cc2)n1 |  |  | > 10 µM
O=C(/N=C1\S/C(=C\c2ccc(Cl)cc2)C(=O)N1C1CCCCC1)c1ccc2ccccc2c1 |  | 48 h | 9.28 µM
CCn1c(-c2nnc(NC(=O)c3cc4c([nH]c5ccccc54)c(-c4ccc(C)cc4)n3)s2)cc2ccccc21 | MTT | 72 h | 15.1 µM
COC(=O)/C=C1\S/C(=N\C(=O)c2ccc3ccccc3c2)N(C2CCCCC2)C1=O |  | 48 h | 12.2 µM
COc1ccc(-c2nc(C(=O)Nc3nnc(-c4cc5ccccc5n4C)s3)cc3c2[nH]c2ccccc23)cc1 | MTT | 72 h | 8.07 µM
O=C(NC(=S)NC1CCCCC1)c1ccc2ccccc2c1 |  | 48 h | 4.62 µM
COc1cccc2c3c(c[n+](C)c12)sc1cccc(F)c13 | MTT | 72 h | 6.8 µM
